For 35 compounds, Activity, Ratio Ki and ED50 results are on record in ChEMBL document CHEMBL4673223, “Synthesis, Biological, and Structural Explorations of New Zwitterionic Derivatives of 14- O-Methyloxymorphone, as Potent μ/δ Opioid Agonists and Peripherally Selective Antinociceptives” (J Med Chem, 2019).

Structures are written as SMILES. The source made the active and inactive calls. The rule behind the calls is not given here.

The target in experiment [1] is Delta-type opioid receptor (Homo sapiens) (UniProt P41143). Put plainly: Displacement of [3H]diprenorphine from human DOR expressed in CHO cell membranes incubated for 60 mins liquid scintillation counting assay. Conditions: Cell membrane, filed as agonist. A digest of the protocol: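 Membranes from CHO cells expressing human DOR (15–20 μg) in 50 mM Tris-HCl, pH 7.4, were incubated with 0.2 nM [3H]diprenorphine and varied test concentrations for 60 min at 25 °C. Nonspecific binding was set with 1–10 μM unlabeled diprenorphine. Samples were GF/C filtered and scintillation counted.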
Chain of Delta-type opioid receptor (Homo sapiens) (P41143 whole entry): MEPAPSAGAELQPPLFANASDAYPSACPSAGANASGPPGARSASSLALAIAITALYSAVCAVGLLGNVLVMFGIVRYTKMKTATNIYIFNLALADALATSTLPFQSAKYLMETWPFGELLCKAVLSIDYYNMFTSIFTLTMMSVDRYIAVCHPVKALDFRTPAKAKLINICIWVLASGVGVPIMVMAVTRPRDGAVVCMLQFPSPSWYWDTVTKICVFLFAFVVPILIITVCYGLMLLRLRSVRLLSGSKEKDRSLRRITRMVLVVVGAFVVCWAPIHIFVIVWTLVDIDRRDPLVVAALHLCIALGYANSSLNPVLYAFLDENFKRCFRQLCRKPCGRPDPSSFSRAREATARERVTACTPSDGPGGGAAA

The species named for another experiment is Rattus norvegicus. Put plainly: Selectivity index, ratio of Ki for displacement of [3H][Ile5,6]deltorphin II from delta opioid receptor in rat brain membranes to Ki for displacement of [3H]DAMGO from mu opioid receptor in rat brain membranes. It is filed as cell membranes. The essentials:
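Rat brain membranes (cerebella removed; 0.3–0.5 mg protein) in 50 mM Tris-HCl, pH 7.4, were incubated 45 min at 35 °C with 1 nM [3H]DAMGO (MOR) or 0.5 nM [3H][Ile5,6]deltorphin II (DOR) plus varied test concentrations. Nonspecific binding was set with 10 μM naloxone. Samples were GF/C filtered, washed and scintillation counted. Ki was obtained by Cheng–Prusoff; duplicates, 3–4 experiments.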

Experiment [2] concerns the target Mu-type opioid receptor (Homo sapiens) (UniProt P35372). Nature of the experiment: Agonist activity at human MOR expressed in CHO cell membranes incubated for 60 mins scintillation counting assay relative to DAMGO. Conditions: Cell membrane. The essentials: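 CHO-hMOR or CHO-hKOR membranes (5–10 μg) were incubated 60 min at 25 °C in HEPES/MgCl2/NaCl buffer, pH 7.4, with 0.05 nM [35S]GTPγS, 10 μM GDP and varied test concentrations. Nonspecific binding was set with 10 μM GTPγS. Samples were filtered and scintillation counted. % stimulation was taken from concentration–response curves relative to the full agonist (DAMGO for MOR, U69,593 for KOR). Duplicates, 3–4 experiments.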

Experiment [3] is described as follows: Selectivity index, ratio of Ki for displacement of [3H]U69,593 from kappa opioid receptor in guinea-pig brain membranes to Ki for displacement of [3H]DAMGO from mu opioid receptor in rat brain membranes. It is filed as cell membranes. The essentials: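 Guinea-pig brain membranes (0.3–0.5 mg protein) in 50 mM Tris-HCl, pH 7.4, were incubated with 1 nM [3H]U69,593 for 30 min at 30 °C, with 10 μM naloxone defining nonspecific binding. MOR was measured on rat brain membranes with 1 nM [3H]DAMGO for 45 min at 35 °C. Samples were filtered and scintillation counted, and Ki was obtained by Cheng–Prusoff; duplicates, 3–4 experiments.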

For another experiment, the system named is Mus musculus. Put plainly: Antinociceptive activity in sc dosed CD1 mouse assessed as inhibition of the writhing response after 30 mins post dose by acetic acid-induced writhing assay. As to conditions: 0.5 h. It is filed as functional.

Chain of Mu-type opioid receptor (Homo sapiens) (P35372 whole entry): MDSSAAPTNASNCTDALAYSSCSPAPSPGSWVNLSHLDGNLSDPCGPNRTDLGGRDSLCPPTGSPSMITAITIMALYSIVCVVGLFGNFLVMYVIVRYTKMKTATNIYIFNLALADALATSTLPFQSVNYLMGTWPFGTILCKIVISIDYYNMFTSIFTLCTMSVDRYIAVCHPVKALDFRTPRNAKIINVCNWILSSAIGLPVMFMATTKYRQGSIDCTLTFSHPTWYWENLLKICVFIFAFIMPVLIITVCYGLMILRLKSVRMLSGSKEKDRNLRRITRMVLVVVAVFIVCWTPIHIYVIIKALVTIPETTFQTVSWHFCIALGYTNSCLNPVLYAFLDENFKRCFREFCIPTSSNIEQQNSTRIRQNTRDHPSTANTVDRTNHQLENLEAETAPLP

Turning to `CO[C@@]12CC[C@H](N[C@H](C)C(=O)O)[C@@H]3Oc4c(O)ccc5c4[C@@]31CCN(C)[C@@H]2C5`, in experiment [1], the outcome was Active.

With `CO[C@@]12CC[C@@H](N[C@H](C)C(=O)O)[C@@H]3Oc4c(O)ccc5c4[C@@]31CCN(C)[C@@H]2C5`, in experiment [1], the result was Active.

Turning to `CO[C@@]12CC[C@@H](N[C@H](C(=O)N[C@@H](Cc3ccc(O)cc3)C(=O)O)C(C)C)[C@@H]3Oc4c(O)ccc5c4[C@@]31CCN(C)[C@@H]2C5`, in experiment [1], the outcome was Active. Also, in the experiment listed under Rattus norvegicus, the Ratio Ki came out at 3.1. Moreover, in experiment [2] (filed as partial agonist), the Activity amounted to 73%.

Turning to `CO[C@@]12CC[C@H](NCCC(=O)O)[C@@H]3Oc4c(O)ccc5c4[C@@]31CCN(C)[C@@H]2C5`, the result in experiment [1] was Active. Further, the Ratio Ki in the experiment listed under Rattus norvegicus came to 46; in experiment [3], 140.

In the case of `CO[C@@]12CC[C@H](N[C@@H](CCC(N)=O)C(=O)O)[C@@H]3Oc4c(O)ccc5c4[C@@]31CCN(C)[C@@H]2C5`, the outcome in experiment [1] was Active. Besides, the values for the Ratio Ki (in the experiment filed under Rattus norvegicus; in experiment [3]) were 1.6 and 108, respectively.

On to `CO[C@@]12CC[C@@H](N[C@@H](CCC(N)=O)C(=O)O)[C@@H]3Oc4c(O)ccc5c4[C@@]31CCN(C)[C@@H]2C5`, for which the outcome in experiment [1] was Active. The Ratio Ki was determined as 2 in the experiment listed under Rattus norvegicus and 117 in experiment [3].

`CO[C@@]12CC[C@H](NCC(=O)O)[C@@H]3Oc4c(O)ccc5c4[C@@]31CCN(C)[C@@H]2C5`: the result in experiment [1] was Active.

With `CC[C@H](N[C@H]1CC[C@@]2(OC)[C@H]3Cc4ccc(O)c5c4[C@@]2(CCN3C)[C@H]1O5)C(=O)O`, the result in experiment [1] was Active. Further, the Ratio Ki in experiment [3] came out at 189. Moreover, the ED50 with Mus musculus was 0.0175 mg/kg.

As for `CO[C@@]12CC[C@@H](N[C@H](Cc3ccccc3)C(=O)O)[C@@H]3Oc4c(O)ccc5c4[C@@]31CCN(C)[C@@H]2C5`, the outcome in experiment [1] was Active. Also, the Ratio Ki in the experiment filed under Rattus norvegicus was 0.9; in experiment [3], 109. In experiment [2] (filed as agonist), this compound had an Activity of 78%.

Take `CN1CC[C@]23c4c5ccc(O)c4O[C@H]2[C@H](NCC(=O)O)CC[C@@]3(OCCCc2ccccc2)[C@H]1C5`: in experiment [1], the result was Active.

For `CO[C@@]12CC[C@H](N[C@@H](CCCCN)C(=O)O)[C@@H]3Oc4c(O)ccc5c4[C@@]31CCN(C)[C@@H]2C5`, the result in experiment [1] was Active. In addition, the Ratio Ki came to 6.7 in the experiment filed under Rattus norvegicus and 66 in experiment [3].

Consider `CO[C@@]12CC[C@@H](N[C@@H](CC(N)=O)C(=O)O)[C@@H]3Oc4c(O)ccc5c4[C@@]31CCN(C)[C@@H]2C5`, for which the result in experiment [1] was Active. In addition, the values for the Ratio Ki (in the experiment filed under Rattus norvegicus; in experiment [3]) were 1.8 and 82, respectively.

Turning to `CO[C@@]12CC[C@H](N[C@H](C(=O)N[C@@H](Cc3ccc(O)cc3)C(=O)O)C(C)C)[C@@H]3Oc4c(O)ccc5c4[C@@]31CCN(C)[C@@H]2C5`, the outcome in experiment [1] was Active. The Ratio Ki amounted to 1.5 in the experiment listed under Rattus norvegicus and 84 in experiment [3]. The compound further returned an Activity in experiment [2] (filed as partial agonist) of 84%.

As for `CO[C@@]12CC[C@H](N[C@@H](Cc3c[nH]c4ccccc34)C(=O)O)[C@@H]3Oc4c(O)ccc5c4[C@@]31CCN(C)[C@@H]2C5`, in experiment [1], the result was Active. The Ratio Ki in the experiment listed under Rattus norvegicus amounted to 2.8; in experiment [3], 70.

For the compound `CO[C@@]12CC[C@@H](NCCCC(=O)O)[C@@H]3Oc4c(O)ccc5c4[C@@]31CCN(C)[C@@H]2C5`, the result in experiment [1] was Active. In addition, in the experiment filed under Rattus norvegicus, the Ratio Ki was 4.7.

With `CO[C@@]12CC[C@@H](N[C@@H](CO)C(=O)O)[C@@H]3Oc4c(O)ccc5c4[C@@]31CCN(C)[C@@H]2C5`, in experiment [1], the result was Active. In addition, the Ratio Ki in the experiment listed under Rattus norvegicus turned out to be 2.5; in experiment [3] it was 71.

Take `CO[C@@]12CC[C@H](N[C@H](C(=O)O)C(C)C)[C@@H]3Oc4c(O)ccc5c4[C@@]31CCN(C)[C@@H]2C5`: in experiment [1], the outcome was Active. The Ratio Ki in the experiment filed under Rattus norvegicus stood at 1.2; in experiment [3], 103.

As to `CO[C@@]12CC[C@H](NCCCC(=O)O)[C@@H]3Oc4c(O)ccc5c4[C@@]31CCN(C)[C@@H]2C5`, the outcome in experiment [1] was Active. Besides, the figures for the Ratio Ki (in the experiment filed under Rattus norvegicus; in experiment [3]) were 16 and 59, respectively.

For `CO[C@@]12CC[C@@H](NCCC(=O)O)[C@@H]3Oc4c(O)ccc5c4[C@@]31CCN(C)[C@@H]2C5`, the outcome in experiment [1] was Active. The Ratio Ki in the experiment filed under Rattus norvegicus came to 13; in experiment [3], 69. In experiment [2] (filed as agonist), this compound gave an Activity of 78%.

For `CO[C@@]12CC[C@H](N[C@@H](C(=O)O)C(C)C)[C@@H]3Oc4c(O)ccc5c4[C@@]31CCN(C)[C@@H]2C5`, in experiment [1], the result was Active. The Ratio Ki came out at 1.1 in the experiment listed under Rattus norvegicus and 119 in experiment [3].

Take `CO[C@@]12CC[C@H](N[C@@H](CC(=O)O)C(=O)O)[C@@H]3Oc4c(O)ccc5c4[C@@]31CCN(C)[C@@H]2C5`: the outcome in experiment [1] was Active. The Ratio Ki came to 11 in the experiment listed under Rattus norvegicus and 37 in experiment [3].

On to `CO[C@@]12CC[C@@H](N[C@H](C(=O)O)C(C)C)[C@@H]3Oc4c(O)ccc5c4[C@@]31CCN(C)[C@@H]2C5`, for which the result in experiment [1] was Active. Also, the values for the Ratio Ki (in the experiment listed under Rattus norvegicus; in experiment [3]) were 1.2 and 100, respectively. Further, in experiment [2] (filed as agonist), the Activity was 84%.

Take `CO[C@@]12CC[C@H](N[C@H](Cc3ccccc3)C(=O)O)[C@@H]3Oc4c(O)ccc5c4[C@@]31CCN(C)[C@@H]2C5`: the result in experiment [1] was Active. Further, the Ratio Ki in the experiment filed under Rattus norvegicus was found to be 6; in experiment [3], 125. In addition, in the experiment with Mus musculus, the ED50 was 0.0181 mg/kg.

In the case of `CO[C@@]12CC[C@@H](N[C@@H](CCC(=O)O)C(=O)O)[C@@H]3Oc4c(O)ccc5c4[C@@]31CCN(C)[C@@H]2C5`, in experiment [1], the result was Active. Further, the Ratio Ki in the experiment listed under Rattus norvegicus was determined as 0.7; in experiment [3], 108.

In the case of `CO[C@@]12CC[C@H](N[C@@H](CO)C(=O)O)[C@@H]3Oc4c(O)ccc5c4[C@@]31CCN(C)[C@@H]2C5`, in experiment [1], the outcome was Active. Further, the Ratio Ki in the experiment filed under Rattus norvegicus was found to be 2.4; in experiment [3], 89.

Turning to `CO[C@@]12CC[C@@H](N[C@@H](CC(=O)O)C(=O)O)[C@@H]3Oc4c(O)ccc5c4[C@@]31CCN(C)[C@@H]2C5`, the result in experiment [1] was Active. Also, the results for the Ratio Ki (in the experiment listed under Rattus norvegicus; in experiment [3]) were 6.6 and 103, respectively. Moreover, in experiment [2] (filed as agonist), the Activity came out at 74%.

With `CO[C@@]12CC[C@H](N[C@@H](Cc3ccc(O)cc3)C(=O)O)[C@@H]3Oc4c(O)ccc5c4[C@@]31CCN(C)[C@@H]2C5`, in experiment [1], the result was Active. In addition, the Ratio Ki in the experiment listed under Rattus norvegicus was found to be 2.6; in experiment [3] it was 48. Further, the ED50 with Mus musculus was 0.0146 mg/kg.

Consider `CO[C@@]12CC[C@@H](N[C@@H](Cc3ccc(O)cc3)C(=O)O)[C@@H]3Oc4c(O)ccc5c4[C@@]31CCN(C)[C@@H]2C5`, for which the outcome in experiment [1] was Active. Also, the Ratio Ki is 1.2 in the experiment filed under Rattus norvegicus and 58 in experiment [3].

For the compound `CO[C@@]12CCC(=O)[C@@H]3Oc4c(O)ccc5c4[C@@]31CCN(C)[C@@H]2C5`, the outcome in experiment [1] was Active.

For `CO[C@@]12CC[C@@H](N[C@@H](C(=O)O)C(C)C)[C@@H]3Oc4c(O)ccc5c4[C@@]31CCN(C)[C@@H]2C5`, the result in experiment [1] was Active. Moreover, the values for the Ratio Ki (in the experiment listed under Rattus norvegicus; in experiment [3]) were 1.6 and 156, respectively. Moreover, in the experiment with Mus musculus, the ED50 is 0.014 mg/kg.

As to `CO[C@@]12CCC(N[C@@H](CCC(=O)O)C(=O)O)[C@@H]3Oc4c(O)ccc5c4[C@@]31CCN(C)[C@@H]2C5` (single isomer, unassigned), the outcome in experiment [1] was Active. For the same compound, the Ratio Ki in the experiment filed under Rattus norvegicus was found to be 6.2; in experiment [3], 60.

For `CO[C@@]12CC[C@H](N[C@H](C(=O)O)C3CCCCC3)[C@@H]3Oc4c(O)ccc5c4[C@@]31CCN(C)[C@@H]2C5`, the outcome in experiment [1] was Active. For the same compound, the Ratio Ki in the experiment filed under Rattus norvegicus was 12; in experiment [3], 144.

Consider `CN1CC[C@]23c4c5ccc(O)c4O[C@H]2[C@@H](NCC(=O)O)CC[C@@]3(OCCCc2ccccc2)[C@H]1C5`, for which the outcome in experiment [1] was Active.

In the case of `CN1CC[C@]23c4c5ccc(O)c4O[C@H]2[C@@H](O)C=C[C@H]3[C@H]1C5` [MORPHINE], in the experiment on Mus musculus, the 50% effective dose (ED50) is 0.437 mg/kg.

For `CO[C@@]12CC[C@H](N[C@@H](CC(N)=O)C(=O)O)[C@@H]3Oc4c(O)ccc5c4[C@@]31CCN(C)[C@@H]2C5`, the result in experiment [1] was Active. Besides, the Ratio Ki in the experiment filed under Rattus norvegicus came to 2.9; in experiment [3], 63. Further, the ED50 with Mus musculus stood at 0.0152 mg/kg.
